The source of these data is article PMC10395006 (Archives of toxicology, 2022).

The structures appear in SMILES notation.

The test system of series [1] is CYP3A4. The following applies: human liver microsomes. In general terms: Liver microsomes are a subcellular fraction often used to study metabolism.
For series [2], the system named is HepG2 cells.
The conditions of series [3]: cited from earlier work.
Series [4] deals with Primary human hepatocytes. As to the kind of experiment: Cellular ATP assay. The format is cell-based. As to conditions: 24 h.
The subject of series [5] is HepG2 cells. As to the kind of experiment: Cellular ATP assay. The format is cell-based, human. The following applies: 24 h.
Series [6] relates to HepG2 cells. In words: Lactate dehydrogenase. It counts as cell-based, human. The following applies: 2.5-10 μM, 24 h.
For series [7], the system named is HepG2 cells. As to the kind of experiment: Caspase 3/7 activity. The format is cell-based, human. As to conditions: 7.5 or 10 μM, 24 h.
Series [8] concerns HepG2 cells. As to the kind of experiment: Mitochondrial membrane potential. The format is cell-based, human. The following applies: 2.5-10 μM, 24 h.
In series [9] the target is T1, CYP2D6-overexpressing HepG2 cells (Homo sapiens, UniProt P10635). It counts as cell-based.
T1 sequence (P10635 whole entry): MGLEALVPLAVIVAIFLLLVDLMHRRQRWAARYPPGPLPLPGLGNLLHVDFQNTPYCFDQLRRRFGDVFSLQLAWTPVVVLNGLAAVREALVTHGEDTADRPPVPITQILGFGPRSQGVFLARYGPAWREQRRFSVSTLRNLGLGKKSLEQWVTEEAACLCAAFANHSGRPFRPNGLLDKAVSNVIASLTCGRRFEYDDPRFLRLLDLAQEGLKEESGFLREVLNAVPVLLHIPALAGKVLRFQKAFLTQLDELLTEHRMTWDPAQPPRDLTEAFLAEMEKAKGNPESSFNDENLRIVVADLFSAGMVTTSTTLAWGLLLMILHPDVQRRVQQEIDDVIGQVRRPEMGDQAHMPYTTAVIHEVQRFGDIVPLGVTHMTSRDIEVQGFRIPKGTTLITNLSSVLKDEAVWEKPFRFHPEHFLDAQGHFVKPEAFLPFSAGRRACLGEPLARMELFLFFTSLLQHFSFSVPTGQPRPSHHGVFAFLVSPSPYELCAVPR
Series [10] concerns CYP2C19-overexpressing HepG2 cells. As to the kind of experiment: Perhexiline toxicity endpoints. It counts as cell-based, human. As to conditions: 5–10 μM, 24 h.
In series [11] the test system is CYP1A2-overexpressing HepG2 cells. As to the kind of experiment: Perhexiline toxicity endpoints. It counts as cell-based, human. The following applies: 5–10 μM, 24 h.
The target in series [12] is T2, CYP3A4-overexpressing HepG2 cells (Homo sapiens, UniProt P08684). The format is cell-based.
T2 sequence (P08684 whole entry): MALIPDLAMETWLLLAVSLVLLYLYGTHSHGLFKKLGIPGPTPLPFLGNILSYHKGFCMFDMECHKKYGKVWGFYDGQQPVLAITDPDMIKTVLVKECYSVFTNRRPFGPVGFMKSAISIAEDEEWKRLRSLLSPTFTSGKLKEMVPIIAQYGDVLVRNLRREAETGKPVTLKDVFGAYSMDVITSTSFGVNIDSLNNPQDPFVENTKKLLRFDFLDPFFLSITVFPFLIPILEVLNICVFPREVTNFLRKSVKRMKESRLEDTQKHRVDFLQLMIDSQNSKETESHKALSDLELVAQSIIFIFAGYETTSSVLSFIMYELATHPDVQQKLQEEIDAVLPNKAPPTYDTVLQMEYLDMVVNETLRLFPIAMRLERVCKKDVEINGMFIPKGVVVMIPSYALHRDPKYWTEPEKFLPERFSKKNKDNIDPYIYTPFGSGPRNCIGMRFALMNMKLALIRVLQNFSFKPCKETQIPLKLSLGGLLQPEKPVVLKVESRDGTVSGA
Series [13] has as its system ATF6, ERN1, EIF2AK3, ATF4, and DDIT3 mRNA in EV control HepG2 cells. In words: Quantitative real-time PCR of ER stress genes. It counts as cell-based, human. The following applies: 10 μM, 24 h. (In qPCR the cycle at which signal appears reflects the starting amount.)
For series [14], the system named is CHOP in EV control HepG2 cells. In words: Western blot of ER stress marker CHOP. The format is cell-based, human. As to conditions: EV control cells upon perhexiline treatment. In short, it runs like this: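 Empty-vector control HepG2 cells seeded at 3 × 10^5 cells/ml in 60 mm plates and treated about 24 h after seeding, with 0.1% v/v DMSO as control. Cells lysed directly in RIPA buffer with protease inhibitor cocktail and total protein quantified. Immunoblotted with primary antibodies against CHOP, using GAPDH as loading reference.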

The test system of series [15] is CYP1A2-overexpressing HepG2 cells. As to the kind of experiment: Mass spectrometry of perhexiline and metabolites in CYP-overexpressing cells. It counts as in vitro ADME, human. As to conditions: 5 μM perhexiline, 24 h.
Series [16] concerns CYP2C19-overexpressing HepG2 cells. The series is described as above. The following applies: 5 μM perhexiline, 24 h. The format is in vitro ADME, human.
Series [17] is described as follows: CellTiter-Blue cell viability assay. As to conditions: human, HepG2 cells. Background: Resazurin is reduced to fluorescent resorufin, in cell work by metabolically active cells.
Series [18] relates to HepG2 cells. In words: CellTiter-Blue cell viability assay. As to conditions: 2.5-10 μM, 24 h.
The target of series [19] is T1, CYP2D6-overexpressing HepG2 cells. In words: Mass spectrometry of perhexiline and metabolites in CYP-overexpressing cells. As to conditions: 5 μM perhexiline, 24 h.
For series [20], the target named is T2, CYP3A4-overexpressing HepG2 cells. Described as above. The following applies: 5 μM perhexiline, 24 h.
In series [21] the target is CYP2C19 (Homo sapiens, UniProt P33261). The following applies: human liver microsomes.
Sequence of CYP2C19 (P33261 whole entry): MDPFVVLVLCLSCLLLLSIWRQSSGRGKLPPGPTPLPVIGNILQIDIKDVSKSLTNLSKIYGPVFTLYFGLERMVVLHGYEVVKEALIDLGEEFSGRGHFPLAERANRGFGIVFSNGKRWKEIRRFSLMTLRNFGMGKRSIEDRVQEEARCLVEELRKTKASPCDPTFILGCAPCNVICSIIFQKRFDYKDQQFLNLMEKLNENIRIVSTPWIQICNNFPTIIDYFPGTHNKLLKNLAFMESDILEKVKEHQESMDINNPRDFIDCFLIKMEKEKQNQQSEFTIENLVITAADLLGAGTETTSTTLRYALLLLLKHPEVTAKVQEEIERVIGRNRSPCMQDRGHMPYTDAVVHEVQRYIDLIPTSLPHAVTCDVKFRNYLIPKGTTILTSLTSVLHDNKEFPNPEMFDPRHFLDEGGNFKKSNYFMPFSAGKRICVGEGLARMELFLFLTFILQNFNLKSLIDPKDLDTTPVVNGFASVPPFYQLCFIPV
Series [22] concerns the target T1, CYP2D6-overexpressing HepG2 cells.
Setting [23] is: ketoconazole (CYP3A4 inhibitor).

As for `CC(=O)N1CCN(c2ccc(OCC3COC(Cn4ccnc4)(c4ccc(Cl)cc4Cl)O3)cc2)CC1` (stereo not shown) [ketoconazole], the “suppression of formation of M3 (trans-OH-Phx-2)” value in series [1] (ketoconazole 2 μM, perhexiline 30 μM) is listed as “up to 80%”. Further, in series [1] (setting [23]), the “effect on formation of M1 (trans-OH-Phx-1)” value was “reduced” and the “effect on formation of M5 (cis-OH-Phx)” value is “did not have effect”.
Take `O[C@H]1CC[C@H](C(CC2CCCCN2)C2CCCCC2)CC1` (stereo partly drawn) [trans-OH-Phx]: half-maximal inhibition in series [2] (IC50) required 56 µM. The “plasma trans-OH-Phx level post-dosage” value in series [3] (most patients, ref Amoah et al. 1986, Cooper et al. 1984, 1987) is “undetectable”.
Consider `C1CCC(C(CC2CCCCN2)C2CCCCC2)CC1` (stereo not shown) [perhexiline], for which the “concentration at which cytotoxicity was observed starting” value in series [4] (hepatic cells, concentrations ranged from 2.5 μM to 15 μM) came to 5 µM. For the same compound, the “lowest concentration at which a decrease in ATP was observed” value in series [4] (primary human hepatocytes, 5 to 15 μM) was determined as 5 µM. Further, the “cellular ATP levels at 10 μM” value in series [5] (10 μM) is given as “largely depleted”. Moreover, in series [5] (2.5–10 μM), the “cellular ATP levels” value is “concentration-dependent decrease”. Moreover, the LDH release entry in series [6] is reported as “concentration-dependent increase”. Also, in [7], the “caspase 3/7 activity” value is “increase”. Further, the “mitochondrial membrane potential level (JC-1)” value in series [8] is listed as “significant concentration-dependent decrease”. In addition, the “perhexiline-induced increase in CHOP protein vs EV control” value in series [9] was “greatly reduced”. Moreover, in series [9] (10 μM, 24 h), the “perhexiline-induced increase in ER stress gene mRNA vs EV control” value is on record as “drastically attenuated”. In series [9] (24 h), the “perhexiline-induced increase in caspase 3/7 vs EV control” value is “abolished”. For the same compound, the “protective effect on ATP levels and LDH release vs EV control” value is “little protective effect” in series [10]; “little protective effect” in [11]; “little protective effect” in series [12] (5–10 μM, 24 h). The “caspase 3/7 activities, EV control vs CYP3A4 cells” value in series [12] is “little difference”. In series [12], the “effect in JC-1 staining vs EV control” value is recorded as “marginal protective effect”. In addition, the “mRNA levels of ATF6, ERN1, EIF2AK3, ATF4, and DDIT3 (fold change vs DMSO)” value in [13] is “significantly elevated”. In [14], the CHOP protein level entry is “markedly increased”. For the same compound, the “parent perhexiline level vs EV control” value in [15], in [16] and in series [20] was “significant reduction” throughout. Besides, the “plasma perhexiline beyond 24 h after a single administration” value in series [3] (known extensive metabolizers, ref Cooper et al. 1987) is reported as “undetectable”. This compound displayed an IC50 at 24 h in series [17] of 8 µM. Besides, the cell viability entry in [18] was “significant decrease”. In addition, the “amount of parent perhexiline relative to EV control” value in [19] stood at 1%.
With `OC1CCC([C@@H](CC2CCCCN2)C2CCCCC2)CC1` (stereo in doubt) [cis-OH-Phx], the midpoint of inhibition in series [2], the IC50, lay at 90 µM.
In the case of `C=C(C)[C@@H]1CCC2=CC(=O)C[C@@H](C)[C@]2(C)C1` [nootkatone], the “effect on the formation of M1, M3, and M5” value in [21] (nootkatone 10 μM (CYP2C19 inhibitor)) was “did not show significant effect”. Besides, in series [21] (nootkatone (CYP2C19 inhibitor)), the “effect on the relative abundance of trans-OH-Phx” value is recorded as “little effect”.
With `C1CCC(C(CC2CCCCN2)C2CCCCC2)CC1` (single isomer, unassigned; (-)) [(−)-perhexiline], in [3] (attributed to CYP2D6-mediated metabolism, ref Davies et al. 2008), the “clearance relative to the other enantiomer” value is on record as “higher clearance rate”.
As to `O[C@H]1CC[C@H](C(CC2CCCCN2)C2CCCCC2)CC1` (stereo partly drawn) [M1, trans-OH-Phx-1], the “increase of M1 compared to EV control cells” value in series [22] amounted to 2.6 fold.

Usually IC50 stands for the midpoint of a concentration-inhibition curve. A low value points to greater potency.
